In ChEMBL document CHEMBL1132564, “Antitumor benzothiazoles. 7. Synthesis of 2-(4-acylaminophenyl)benzothiazoles and investigations into the role of acetylation in the antitumor activities of the parent amines” (J Med Chem, 1999):

Tests used:
ACHN = experiment: In vitro antitumor activity against Renal cancer ACHN cell lines by 6-day assay; format: functional; conditions: Homo sapiens, 144 h
Method in brief: (§1)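 NCI 60-cell-line panel, sulforhodamine B protein stain. Seeding density set per line's growth; 24 h drug-free incubation, then test agent at five 10-fold dilutions up to 10^-4 M for 6 days of exposure. Growth inhibition derived from change in protein-stain optical density; log GI50 reported.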

HT-29 = experiment: In vitro antitumor activity against colon cancer HT-29 cell lines by 6-day assay; format: functional; conditions: Homo sapiens, HT-29, 144 h; method in brief: as §1
DU-145 = experiment: In vitro antitumor activity against Prostate cancer DU145 cell lines by 6-day assay; format: functional; conditions: Homo sapiens, DU-145, 144 h; method in brief: as §1
HL-60 = experiment: In vitro antitumor activity against Leukemia HL-60(TB) cell lines by 6-day assay; format: functional; conditions: Homo sapiens, HL-60, 144 h
Method in brief: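 NCI 60-line panel screen using a sulforhodamine B protein-stain read-out. Seeding density is set by each line's growth. After a 24-h drug-free period, compound is added at five 10-fold dilutions up to 10^-4 M. Exposure lasts 6 days, and growth inhibition (GI50) is taken from the change in stain optical density.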

SK-OV-3 = experiment: In vitro antitumor activity against Ovarian cancer SK-OV-3 cell lines by 6-day assay; format: functional; conditions: Homo sapiens, SK-OV-3, 144 h; method in brief: as §1
U-251 = experiment: In vitro antitumor activity against CNS cancer U251 cell lines by 6-day assay; format: functional; conditions: Homo sapiens, U-251, 144 h; method in brief: as §1
MDA-N = experiment: In vitro antitumor activity against Breast cancer MDA-N cell lines by 6-day assay; format: functional; conditions: Homo sapiens, 144 h; method in brief: as §1
NCI-H23 = experiment: In vitro antitumor activity against Non-small cell lung cancer NCI-H23 cell lines by 6-day assay; format: functional; conditions: Homo sapiens, NCI-H23, 144 h; method in brief: as §1
NCI [1] = experiment: In vitro antitumor activity against carcinoma cell lines by 6-day assay; format: functional, Homo sapiens; method in brief: as §1
M14 = experiment: In vitro antitumor activity against melanoma M14 cell lines by 6-day assay; format: functional; conditions: Homo sapiens, M14, 144 h; method in brief: as §1
SW-620 = experiment: In vitro antitumor activity against colon cancer SW-620 cell lines by 6-day assay; format: functional; conditions: Homo sapiens, SW-620, 144 h; method in brief: as §1
HOP-92 = experiment: In vitro antitumor activity against Non-small cell lung cancer HOP92 cell lines by 6-day assay; format: functional; conditions: Homo sapiens, HOP-92, 144 h; method in brief: as §1
UACC-257 = experiment: In vitro antitumor activity against melanoma UACC-257 cell lines by 6-day assay; format: functional; conditions: Homo sapiens, UACC-257, 144 h; method in brief: as §1
HCC 2998 = experiment: In vitro antitumor activity against colon cancer HCC2998 cell lines by 6-day assay; format: functional; conditions: Homo sapiens, HCC 2998, 144 h; method in brief: as §1
SF-295 = experiment: In vitro antitumor activity against CNS cancer SF-295 cell lines by 6-day assay; format: functional; conditions: Homo sapiens, SF-295, 144 h; method in brief: as §1
UO-31 = experiment: In vitro antitumor activity against Renal cancer UO-31 cell lines by 6-day assay; format: functional; conditions: Homo sapiens, UO-31, 144 h; method in brief: as §1
MCF7 = experiment: In vitro antitumor activity against MCF-7 carcinoma cell line.; format: functional, cell-based; conditions: Homo sapiens
Method in brief: (§2)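 MTT assay, 7-day format: 250–300 cells/well, adhered 24 h drug-free, then compound 1 pM–100 μM (n = 8), final DMSO <0.25%; RPMI 1640/10% FCS, 37 °C, 5% CO2. MTT added after exposure, 4 h, formazan dissolved in DMSO–glycine (4:1), absorbance 550 nm.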

SK-MEL-28 = experiment: In vitro antitumor activity against melanoma SK-MEL-28 cell lines by 6-day assay; format: functional; conditions: Homo sapiens, SK-MEL-28, 144 h; method in brief: as §1
CCRF-CEM = experiment: In vitro antitumor activity against Leukemia CCRF-CEM cell lines by 6-day assay; format: functional; conditions: Homo sapiens, 144 h; method in brief: as §1
SK-MEL-5 = experiment: In vitro antitumor activity against melanoma SK-MEL-5 cell lines by 6-day assay; format: functional; conditions: Homo sapiens, SK-MEL-5, 144 h; method in brief: as §1
NCI [2] = experiment: In vitro antitumor activity against carcinoma cell lines by 2-day assay; format: functional, Homo sapiens
Method in brief: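 NCI panel sulforhodamine B assay: line-specific seeding, 24 h drug-free, then five 10-fold dilutions (top 10^-4 M) for 2 days; growth inhibition from protein-stain optical density change; mean log GI50 across panel.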

TK-10 = experiment: In vitro antitumor activity against Renal cancer TK-10 cell lines by 6-day assay; format: functional; conditions: Homo sapiens, TK-10, 144 h; method in brief: as §1
HCT-116 = experiment: In vitro antitumor activity against colon cancer HCT116 cell lines by 6-day assay; format: functional; conditions: Homo sapiens, HCT-116, 144 h; method in brief: as §1
EKVX = experiment: In vitro antitumor activity against Non-small cell lung cancer EKVX cell lines by 6-day assay; format: functional; conditions: Homo sapiens, 144 h; method in brief: as §1
CAKI-1 = experiment: In vitro antitumor activity against Renal cancer CAKI-1 cell lines by 6-day assay; format: functional; conditions: Homo sapiens, CAKI-1, 144 h; method in brief: as §1
MDA-MB-435 = experiment: In vitro antitumor activity against Breast cancer MDA-MB-435 cell lines by 6-day assay; format: functional; conditions: Homo sapiens, MDA-MB-435, 144 h; method in brief: as §1
UACC-62 = experiment: In vitro antitumor activity against melanoma UACC-62 cell lines by 6-day assay; format: functional; conditions: Homo sapiens, UACC-62, 144 h; method in brief: as §1
KM12 = experiment: In vitro antitumor activity against colon cancer KM12 cell lines by 6-day assay; format: functional; conditions: Homo sapiens, KM12, 144 h; method in brief: as §1
A498 = experiment: In vitro antitumor activity against Renal cancer A498 cell lines by 6-day assay; format: functional; conditions: Homo sapiens, A498, 144 h; method in brief: as §1
OVCAR-5 = experiment: In vitro antitumor activity against Ovarian cancer OVCAR-5 cell lines by 6-day assay; format: functional; conditions: Homo sapiens, OVCAR-5, 144 h; method in brief: as §1
IGROV-1 = experiment: In vitro antitumor activity against Ovarian cancer IGROV1 cell lines by 6-day assay; format: functional; conditions: Homo sapiens, IGROV-1, 144 h; method in brief: as §1
OVCAR-8 = experiment: In vitro antitumor activity against Ovarian cancer OVCAR-8 cell lines by 6-day assay; format: functional; conditions: Homo sapiens, OVCAR-8, 144 h; method in brief: as §1
HCT-15 = experiment: In vitro antitumor activity against colon cancer HCT-15 cell lines by 6-day assay; format: functional; conditions: Homo sapiens, HCT-15, 144 h; method in brief: as §1
RXF 393 = experiment: In vitro antitumor activity against Renal cancer RXF393 cell lines by 6-day assay; format: functional; conditions: Homo sapiens, RXF 393, 144 h; method in brief: as §1
COLO 205 = experiment: In vitro antitumor activity against colon cancer COLO 205 cell lines by 6-day assay; format: functional; conditions: Homo sapiens, COLO 205, 144 h; method in brief: as §1
SR = experiment: In vitro antitumor activity against Leukemia SR cell lines by 6-day assay; format: functional; conditions: Homo sapiens, 144 h; method in brief: as §1
RPMI-8226 = experiment: In vitro antitumor activity against Leukemia RPMI-8226 cell lines by 6-day assay; format: functional; conditions: Homo sapiens, RPMI-8226, 144 h; method in brief: as §1
MOLT-4 = experiment: In vitro antitumor activity against Leukemia MOLT-4 cell lines by 6-day assay; format: functional; conditions: Homo sapiens, MOLT-4, 144 h; method in brief: as §1
786-0 = experiment: In vitro antitumor activity against Renal cancer 786-0 cell lines by 6-day assay; format: functional; conditions: Homo sapiens, 786-0, 144 h; method in brief: as §1
BT-549 = experiment: In vitro antitumor activity against Breast cancer BT-549 cell lines by 6-day assay; format: functional; conditions: Homo sapiens, BT-549, 144 h; method in brief: as §1
NCI-H322M = experiment: In vitro antitumor activity against Non-small cell lung cancer NCI-H322M cell lines by 6-day assay; format: functional; conditions: Homo sapiens, 144 h; method in brief: as §1
A549 = experiment: In vitro antitumor activity against Non-small cell lung cancer A549/ATCC cell lines by 6-day assay; format: functional; conditions: Homo sapiens, A549, 144 h; method in brief: as §1
SNB-75 = experiment: In vitro antitumor activity against CNS cancer SNB-75 cell lines by 6-day assay; format: functional; conditions: Homo sapiens, SNB-75, 144 h; method in brief: as §1
SF-268 = experiment: In vitro antitumor activity against CNS cancer SF-268 cell lines by 6-day assay; format: functional; conditions: Homo sapiens, SF-268, 144 h; method in brief: as §1
SNB-19 = experiment: In vitro antitumor activity against CNS cancer SNB-19 cell lines by 6-day assay; format: functional; conditions: Homo sapiens, SNB-19, 144 h; method in brief: as §1
MDA-MB-468 = experiment: In vitro antitumor activity against MDA-468 carcinoma cell line.; format: functional, cell-based; conditions: Homo sapiens; method in brief: as §2
K562 = experiment: In vitro antitumor activity against Leukemia K-562 cell lines by 6-day assay; format: functional; conditions: Homo sapiens, K562, 144 h; method in brief: as §1
SN12C = experiment: In vitro antitumor activity against Renal cancer SN12C cell lines by 6-day assay; format: functional; conditions: Homo sapiens, 144 h; method in brief: as §1

Nc1ccc(-c2nc3ccccc3s2)cc1Br
GI50 (ACHN): 44.7 µM | GI50 (HT-29): 24.5 µM | GI50 (DU-145): > 100 µM | GI50 (HL-60): 9.55 µM | GI50 (SK-OV-3): 58.9 µM | GI50 (U-251): 37.2 µM | GI50 (MDA-N): > 100 µM | GI50 (NCI-H23): 28.8 µM | Mean log GI50 (NCI [1]): -5.01 M | GI50 (M14): 64.6 µM | GI50 (SW-620): 45.7 µM | GI50 (HOP-92): 40.7 µM | GI50 (UACC-257): < 0.01 µM | GI50 (HCC 2998): < 0.01 µM | GI50 (SF-295): 42.7 µM | GI50 (UO-31): 32.4 µM | IC50 (MCF7): < 0.001 µM | GI50 (SK-MEL-28): > 100 µM | GI50 (CCRF-CEM): 40.7 µM | GI50 (SK-MEL-5): 15.8 µM | Mean log GI50 (NCI [2]): -4.67 M | GI50 (TK-10): < 0.01 µM | GI50 (HCT-116): < 0.01 µM | GI50 (EKVX): 81.3 µM | GI50 (CAKI-1): > 100 µM | GI50 (MDA-MB-435): 97.7 µM | GI50 (UACC-62): < 0.01 µM | GI50 (KM12): 69.2 µM | GI50 (A498): 0.191 µM | GI50 (OVCAR-5): < 0.01 µM | GI50 (IGROV-1): < 0.01 µM | GI50 (OVCAR-8): 43.7 µM | GI50 (HCT-15): 31.6 µM | GI50 (RXF 393): 40.7 µM | GI50 (COLO 205): < 0.01 µM | GI50 (SR): 47.9 µM | GI50 (RPMI-8226): > 100 µM | GI50 (MOLT-4): 46.8 µM | GI50 (786-0): 66.1 µM | GI50 (BT-549): 57.5 µM | GI50 (NCI-H322M): > 100 µM | GI50 (A549): > 100 µM | GI50 (SNB-75): > 100 µM | GI50 (SF-268): 34.7 µM | GI50 (SNB-19): 47.9 µM | IC50 (MDA-MB-468): < 0.001 µM | GI50 (K562): > 100 µM | GI50 (SN12C): > 100 µM
